From ChEMBL document CHEMBL1142131, “Effect of anaerobic growth on quinolone lethality with Escherichia coli” (2007) come the findings set out here.

In brackets after ≈: the same amount, converted by molar mass. Activity calls are given as the source filed them. The calls are words filed in the database; no cut-off is given here.

Assay [1] deals with Escherichia coli. Nature of the assay: Bacteriostatic activity against Escherichia coli DM4100 in aerobic condition. In kind it is functional. Put shortly:
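MIC from 10^4 to 10^5 cells/ml in liquid medium with serial twofold quinolone dilutions. Incubated at 37°C with shaking, 2-ml cultures, aerobic.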

Assay [2] deals with Escherichia coli. Nature of the assay: Bactericidal activity against Escherichia coli DM4100 in aerobic condition. In kind it is functional, organism-based. In a few lines: (§1)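 Mid-log cells grown aerobically at 37°C in liquid medium, split into 2-ml portions and given quinolone for 2 h with shaking in air. Chloramphenicol 20 µg/ml was added 10 min before quinolone for the chloramphenicol arm. Cells were diluted in ice-cold LB and plated on drug-free LB agar overnight at 37°C aerobically. Read-out is CFU relative to CFU at time of quinolone addition.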

For assay [3], the system named is Escherichia coli. Nature of the assay: Bactericidal activity in Escherichia coli KD2329 with gyrA-par C resistant mutation. In kind it is functional, organism-based. Put shortly:
as §1

Assay [4] concerns Escherichia coli. Nature of the assay: Bactericidal activity against Escherichia coli DM4100 in anaerobic condition. It counts as functional, organism-based. Put shortly: (§2)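 Mid-log aerobic cultures at 37°C were split into 2-ml portions in sealed tubes flushed with anaerobic gas (85% N2, 10% H2, 5% CO2). After 20 min, anaerobic quinolone solution was added and incubation continued 2 h under gas flow. Cells were diluted in ice-cold LB, plated aerobically on drug-free LB agar overnight at 37°C. Survival is CFU relative to CFU at drug addition.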

In assay [5] the test system is Escherichia coli. Nature of the assay: Bactericidal activity against Escherichia coli DM4100 in the presence of chloramphenicol. In kind it is functional, organism-based. Put shortly:
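Aerobically growing mid-log cells at 37°C received chloramphenicol to 20 µg/ml 10 min before the quinolone. Treatment ran 2 h. Cells were diluted in ice-cold LB and plated aerobically on drug-free LB agar overnight at 37°C. Survival is CFU relative to CFU at quinolone addition. Replicate experiments were run.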

For assay [6], the system named is Escherichia coli. The assay can be described thus: Bactericidal activity in Escherichia coli KD1373 containing parC resistance mutation in aerobic condition. In kind it is functional, organism-based. Put shortly: as §1
In assay [7] the test system is Escherichia coli. Nature of the assay: Bactericidal activity in Escherichia coli KD1373 containing parC resistance mutation in anaerobic condition. It counts as functional, organism-based. In a few lines:
as §2

Assay [8] concerns Escherichia coli. The assay can be described thus: Bacteriostatic activity against Escherichia coli DM4100 in anaerobic condition. In kind it is functional. Put shortly:
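MIC from 10^4 to 10^5 cells/ml in liquid medium with serial twofold quinolone dilutions. Incubated at 37°C in sealed tubes after 20 min flushing with anaerobic gas (85% N2, 10% H2, 5% CO2).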

Assay [9] deals with Escherichia coli. The assay can be described thus: Bactericidal activity in Escherichia coli KD1373 containing parC resistance mutation in presence of chloramphenicol. In kind it is functional, organism-based. In a few lines:
as §1

For assay [10], the system named is Escherichia coli. Nature of the assay: Bactericidal activity against Escherichia coli DM4100 in saline. In kind it is functional, organism-based.
Assay [11] concerns Escherichia coli. The assay can be described thus: Chromosome fragmentation in Escherichia coli DM4100 assessed as reduced lysate viscosity at 50 ug/ml after 2 hrs in aerobic condition. In kind it is functional, organism-based. In a few lines:
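Exponential aerobic cells were treated 2 h with drug, then gently lysed with lysozyme and nonionic detergents at 20°C for 2–3 min. Lysate twofold dilutions received pancreatic RNase 20 µg/ml, were heated at 80°C for 2 min, chilled on ice and brought to 20°C. Viscosity was measured by capillary viscometry.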

Assay [12] concerns Escherichia coli. The assay can be described thus: Bactericidal activity in Escherichia coli KD2750 containing gyrA resistant mutation in anerobic condition. In kind it is functional, organism-based. Put shortly:
as §2

The test system of assay [13] is Escherichia coli. The assay can be described thus: Bactericidal activity in Escherichia coli KD1373 containing parC mutation in anerobic condition. It counts as functional, organism-based. Put shortly: as §2
In assay [14] the test system is Escherichia coli. Nature of the assay: Bactericidal activity in Escherichia coli KD2329 containing gyrA-parC mutation. It counts as functional, organism-based. Put shortly:
as §1

Take `CCN1CCN(c2c(F)cc3c(=O)c(C(=O)O)cn(C4CC4)c3c2OC)CC1`: the MIC against Escherichia coli [1] and in the assay on Escherichia coli [8] was 0.08 µg/mL (≈ 0.205 µM) throughout. Further, the result with Escherichia coli [2], with Escherichia coli [4], in the assay on Escherichia coli [5], with Escherichia coli [6], with Escherichia coli [7] and in the assay with Escherichia coli [9] was Active. Besides, in the assay with Escherichia coli [3], the result was inactive.

Consider `CCn1cc(C(=O)O)c(=O)c2ccc(C)nc21` [NALIDIXIC ACID], for which the MIC in the assay with Escherichia coli [1] and in the assay on Escherichia coli [8] was 5 µg/mL (≈ 21.5 µM) each time. Besides, the outcome with Escherichia coli [10], with Escherichia coli [4] and with Escherichia coli [5] was inactive. In addition, the outcome with Escherichia coli [2] and with Escherichia coli [11] was Active.

Take `O=C(O)c1cn(C2CC2)c2cc(N3CCNCC3)c(F)cc2c1=O`: the outcome in the assay with Escherichia coli [10], in the assay with Escherichia coli [2], in the assay on Escherichia coli [4] and in the assay on Escherichia coli [5] was Active.

In the case of `CCn1cc(C(=O)O)c(=O)c2cc(F)c(N3CCNCC3)cc21` [NORFLOXACIN], the MIC against Escherichia coli [1] and with Escherichia coli [8] was 0.075 µg/mL (≈ 0.235 µM) each time. Also, the outcome with Escherichia coli [10], in the assay on Escherichia coli [2], in the assay with Escherichia coli [12], with Escherichia coli [13] and in the assay on Escherichia coli [4] was Active. In addition, the result in the assay with Escherichia coli [14] and in the assay with Escherichia coli [5] was inactive.
